Measured values published in ChEMBL document CHEMBL1137711, “Design, synthesis, structure-activity relationship and antibacterial activity series of novel imidazo fused quinolone carboxamides” (2009).
Values after ≈ are worked out from the molar mass of the structure shown. Active and inactive are the calls of the source. The calls are words filed in the database; no cut-off is given here.

Experiments:
Format in all cases: functional
Bacillus subtilis = experiment: Antibacterial activity against Bacillus subtilis after 24 hrs by broth dilution method
Method in brief: (§1)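 MIC by broth dilution (NCCLS 1982) in nutrient broth, test compound serially diluted across tubes 1–9. Each tube receives 0.5 ml overnight culture. Incubation 37 °C for 24 h, then turbidity read. DMSO as negative control, ciprofloxacin as reference.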

[1] = tested on: Lysinibacillus sphaericus; experiment: Antibacterial activity against Bacillus sphaericus after 24 hrs by broth dilution method
Method in brief: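 Broth dilution per NCCLS 1982: test agent serially diluted across tubes 1–9 of sterile nutrient broth; 0.5 ml overnight culture added to each tube; incubated at 37 °C for 24 h, then turbidity read to give the minimum inhibitory concentration. DMSO served as negative control; ciprofloxacin run alongside.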

Staphylococcus aureus = experiment: Antibacterial activity against Staphylococcus aureus after 24 hrs by broth dilution method; method in brief: as §1
Pseudomonas aeruginosa = experiment: Antibacterial activity against Pseudomonas aeruginosa after 24 hrs by broth dilution method; method in brief: as §1
Klebsiella aerogenes = experiment: Antibacterial activity against Klebsiella aerogenes after 24 hrs by broth dilution method; method in brief: as §1
[2] = tested on: Chromobacterium violaceum; experiment: Antibacterial activity against Chromobacterium violaceum after 24 hrs by broth dilution method; method in brief: as §1

## CCCCCCc1nc2c3c(cc(F)c2n1C)c(=O)c(C(=O)NC)cn3CC
Bacillus subtilis
  MIC: inactive
[1]
  MIC: inactive
Staphylococcus aureus
  MIC: inactive
Pseudomonas aeruginosa
  MIC: 50 µg/mL (≈ 129 µM)
Klebsiella aerogenes
  MIC: 50 µg/mL (≈ 129 µM)
[2]
  MIC: 25 µg/mL (≈ 64.7 µM)

## CNC(=O)c1cn2c(-c3ccc(N(C)C)cc3)nc3c(NC)c(F)cc(c1=O)c32
Bacillus subtilis
  MIC: 25 µg/mL (≈ 63.5 µM)
[1]
  MIC: 25 µg/mL (≈ 63.5 µM)
Staphylococcus aureus
  MIC: 12.5 µg/mL (≈ 31.8 µM)
Pseudomonas aeruginosa
  MIC: 6.25 µg/mL (≈ 15.9 µM)
Klebsiella aerogenes
  MIC: 25 µg/mL (≈ 63.5 µM)
[2]
  MIC: 12.5 µg/mL (≈ 31.8 µM)

## CNC(=O)c1cn2c(-c3ccc(Cl)cc3)nc3c(NC)c(F)cc(c1=O)c32
Bacillus subtilis
  MIC: 25 µg/mL (≈ 65 µM)
[1]
  MIC: 25 µg/mL (≈ 65 µM)
Staphylococcus aureus
  MIC: 25 µg/mL (≈ 65 µM)
Pseudomonas aeruginosa
  MIC: 25 µg/mL (≈ 65 µM)
Klebsiella aerogenes
  MIC: inactive
[2]
  MIC: 6.25 µg/mL (≈ 16.2 µM)

## CCn1cc(C(=O)NC)c(=O)c2cc(F)c3c(nc(C(C)C)n3C)c21
Bacillus subtilis
  MIC: 12.5 µg/mL (≈ 36.3 µM)
[1]
  MIC: 25 µg/mL (≈ 72.6 µM)
Staphylococcus aureus
  MIC: 50 µg/mL (≈ 145 µM)
Pseudomonas aeruginosa
  MIC: 50 µg/mL (≈ 145 µM)
Klebsiella aerogenes
  MIC: 50 µg/mL (≈ 145 µM)
[2]
  MIC: 12.5 µg/mL (≈ 36.3 µM)

## CNC(=O)c1cn2c(-c3ccc(O)cc3)nc3c(NC)c(F)cc(c1=O)c32
Bacillus subtilis
  MIC: 12.5 µg/mL (≈ 34.1 µM)
[1]
  MIC: 25 µg/mL (≈ 68.2 µM)
Staphylococcus aureus
  MIC: 25 µg/mL (≈ 68.2 µM)
Pseudomonas aeruginosa
  MIC: inactive
Klebsiella aerogenes
  MIC: inactive
[2]
  MIC: 25 µg/mL (≈ 68.2 µM)

## CCc1nc2c3c(cc(F)c2n1C)c(=O)c(C(=O)NC)cn3CC
Bacillus subtilis
  MIC: inactive
[1]
  MIC: inactive
Staphylococcus aureus
  MIC: inactive
Pseudomonas aeruginosa
  MIC: inactive
Klebsiella aerogenes
  MIC: inactive
[2]
  MIC: inactive

## CNC(=O)c1cn2c(-c3ccc(OC)cc3)nc3c(NC)c(F)cc(c1=O)c32
Bacillus subtilis
  MIC: 12.5 µg/mL (≈ 32.9 µM)
[1]
  MIC: 12.5 µg/mL (≈ 32.9 µM)
Staphylococcus aureus
  MIC: 25 µg/mL (≈ 65.7 µM)
Pseudomonas aeruginosa
  MIC: 6.25 µg/mL (≈ 16.4 µM)
Klebsiella aerogenes
  MIC: inactive
[2]
  MIC: 25 µg/mL (≈ 65.7 µM)

## CCCc1nc2c3c(cc(F)c2n1C)c(=O)c(C(=O)NC)cn3CC
Bacillus subtilis
  MIC: 12.5 µg/mL (≈ 36.3 µM)
[1]
  MIC: 50 µg/mL (≈ 145 µM)
Staphylococcus aureus
  MIC: 25 µg/mL (≈ 72.6 µM)
Pseudomonas aeruginosa
  MIC: 25 µg/mL (≈ 72.6 µM)
Klebsiella aerogenes
  MIC: 12.5 µg/mL (≈ 36.3 µM)
[2]
  MIC: 25 µg/mL (≈ 72.6 µM)

## O=C(O)c1cn(C2CC2)c2cc(N3CCNCC3)c(F)cc2c1=O [CIPROFLOXACIN]
Bacillus subtilis
  MIC: 0.78 µg/mL (≈ 2.35 µM)
[1]
  MIC: 0.78 µg/mL (≈ 2.35 µM)
Staphylococcus aureus
  MIC: 0.39 µg/mL (≈ 1.18 µM)
Pseudomonas aeruginosa
  MIC: 0.78 µg/mL (≈ 2.35 µM)
Klebsiella aerogenes
  MIC: 0.78 µg/mL (≈ 2.35 µM)
[2]
  MIC: 0.39 µg/mL (≈ 1.18 µM)

## CNC(=O)c1cn2c(-c3ccccc3)nc3c(NC)c(F)cc(c1=O)c32
Bacillus subtilis
  MIC: 12.5 µg/mL (≈ 35.7 µM)
[1]
  MIC: 25 µg/mL (≈ 71.4 µM)
Staphylococcus aureus
  MIC: 6.25 µg/mL (≈ 17.8 µM)
Pseudomonas aeruginosa
  MIC: 12.5 µg/mL (≈ 35.7 µM)
Klebsiella aerogenes
  MIC: inactive
[2]
  MIC: 12.5 µg/mL (≈ 35.7 µM)

## CCCCc1nc2c3c(cc(F)c2n1C)c(=O)c(C(=O)NC)cn3CC
Bacillus subtilis
  MIC: inactive
[1]
  MIC: inactive
Staphylococcus aureus
  MIC: inactive
Pseudomonas aeruginosa
  MIC: 12.5 µg/mL (≈ 34.9 µM)
Klebsiella aerogenes
  MIC: 25 µg/mL (≈ 69.8 µM)
[2]
  MIC: 25 µg/mL (≈ 69.8 µM)

## CNC(=O)c1cn2c(-c3ccco3)nc3c(NC)c(F)cc(c1=O)c32
Bacillus subtilis
  MIC: 6.25 µg/mL (≈ 18.4 µM)
[1]
  MIC: 25 µg/mL (≈ 73.5 µM)
Staphylococcus aureus
  MIC: 6.25 µg/mL (≈ 18.4 µM)
Pseudomonas aeruginosa
  MIC: 12.5 µg/mL (≈ 36.7 µM)
Klebsiella aerogenes
  MIC: inactive
[2]
  MIC: 6.25 µg/mL (≈ 18.4 µM)

## CNC(=O)c1cn2c(-c3ccc(C)cc3)nc3c(NC)c(F)cc(c1=O)c32
Bacillus subtilis
  MIC: 25 µg/mL (≈ 68.6 µM)
[1]
  MIC: 12.5 µg/mL (≈ 34.3 µM)
Staphylococcus aureus
  MIC: 12.5 µg/mL (≈ 34.3 µM)
Pseudomonas aeruginosa
  MIC: 6.25 µg/mL (≈ 17.2 µM)
Klebsiella aerogenes
  MIC: inactive
[2]
  MIC: 6.25 µg/mL (≈ 17.2 µM)

## CNC(=O)c1cn2c(-c3ccc(F)cc3)nc3c(NC)c(F)cc(c1=O)c32
Bacillus subtilis
  MIC: 25 µg/mL (≈ 67.9 µM)
[1]
  MIC: 25 µg/mL (≈ 67.9 µM)
Staphylococcus aureus
  MIC: 25 µg/mL (≈ 67.9 µM)
Pseudomonas aeruginosa
  MIC: 25 µg/mL (≈ 67.9 µM)
Klebsiella aerogenes
  MIC: inactive
[2]
  MIC: 6.25 µg/mL (≈ 17 µM)

## CNC(=O)c1cn2c(-c3ccc([N+](=O)[O-])cc3)nc3c(NC)c(F)cc(c1=O)c32
Bacillus subtilis
  MIC: 12.5 µg/mL (≈ 31.6 µM)
[1]
  MIC: 12.5 µg/mL (≈ 31.6 µM)
Staphylococcus aureus
  MIC: 12.5 µg/mL (≈ 31.6 µM)
Pseudomonas aeruginosa
  MIC: inactive
Klebsiella aerogenes
  MIC: inactive
[2]
  MIC: 25 µg/mL (≈ 63.2 µM)

## CCCCCc1nc2c3c(cc(F)c2n1C)c(=O)c(C(=O)NC)cn3CC
Bacillus subtilis
  MIC: 25 µg/mL (≈ 67.1 µM)
[1]
  MIC: 50 µg/mL (≈ 134 µM)
Staphylococcus aureus
  MIC: 25 µg/mL (≈ 67.1 µM)
Pseudomonas aeruginosa
  MIC: 25 µg/mL (≈ 67.1 µM)
Klebsiella aerogenes
  MIC: 12.5 µg/mL (≈ 33.6 µM)
[2]
  MIC: 25 µg/mL (≈ 67.1 µM)

## CCn1cc(C(=O)NC)c(=O)c2cc(F)c3c(nc(CC(C)C)n3C)c21
Bacillus subtilis
  MIC: inactive
[1]
  MIC: inactive
Staphylococcus aureus
  MIC: inactive
Pseudomonas aeruginosa
  MIC: 25 µg/mL (≈ 69.8 µM)
Klebsiella aerogenes
  MIC: 12.5 µg/mL (≈ 34.9 µM)
[2]
  MIC: 25 µg/mL (≈ 69.8 µM)
